Experimental findings from ChEMBL document CHEMBL3097988, “Synthesis and characterization of new N-(4-(4-chloro-1H-imidazol-1-yl)-3-methoxyphenyl)amide/sulfonamide derivatives as possible antimicrobial and antitubercular agents” (2014) are described below.

Converted amounts (≈) assume the structure as drawn.

Holding throughout (format): functional
One assay has as its system Klebsiella pneumoniae. The assay can be described thus: Antimicrobial activity against Klebsiella pneumoniae ATCC 13883 after 16 to 18 hrs by serial plate dilution method. The method, boiled down: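 Bacterial MIC by serial dilution in Mueller-Hinton broth adjusted to pH 5.0 with phosphate buffer. Tubes inoculated with standardized bacterial suspension, incubated 16–18 h at 37 °C. MIC read as lowest concentration with no visible growth. Range […] per mL. DMSO as negative control, ciprofloxacin as positive control.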

For the next assay, the system named is Staphylococcus aureus. The assay can be described thus: Antimicrobial activity against Staphylococcus aureus ATCC 25923 after 16 to 18 hrs by […].
For a further assay, the system named is Candida albicans. As to the kind of experiment: Antimicrobial activity against Candida albicans after 3 to 4 days by serial plate dilution method. The method, boiled down:
(§1)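 Fungal MIC by serial plate dilution. Sabouraud agar (peptone, D-glucose, agar; pH 5.7) plates seeded with saline spore suspension, dried 1 h at 37 °C. Wells punched and filled with compound in DMSO; DMSO-only control. Triplicate plates held 3–4 days at 37 °C; inhibition zone diameter measured. Amphotericin B positive control. Tested range […] per mL.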

The subject of assay [1] is Mycobacterium tuberculosis. The assay can be described thus: Antimicrobial activity against Mycobacterium tuberculosis H37Rv ATCC 27294 after 7 days by resazurin assay. The following applies: H37Rv ATCC 27294, 168 h. The essentials: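 Resazurin microtitre assay. Cultures were grown in Middlebrook 7H9 with 10% OADC and added to fresh medium in 96-well plates. Test compounds came from 2 mg/mL DMF stocks, with DMF-only controls. Plates were incubated 7 days at 37 °C, then resazurin was added and read after 1 h at 37 °C. MIC was the lowest concentration preventing the blue-to-pink change.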

The subject of the next assay is Escherichia coli. The assay can be described thus: Antimicrobial activity against Escherichia coli ATCC 25922 after 16 to 18 hrs by […].
Assay [2] has as its system Mycobacterium tuberculosis. The assay can be described thus: Antimicrobial activity against Mycobacterium tuberculosis H37Rv ATCC 27294 at 1 to 100 ug/ml after 7 days by resazurin assay. The essentials:
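Preliminary screen at three concentrations (1, 10 and 100) by resazurin microtitre assay. Cultures were grown in Middlebrook 7H9 with 10% OADC, and compounds came from 2 mg/mL DMF stocks with DMF controls. Plates were incubated 7 days at 37 °C, and resazurin colour was read after 1 h. Inhibition was scored as no blue-to-pink change.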
For orientation: Resazurin is reduced to fluorescent resorufin, in cell work by metabolically active cells.

In a further assay the test system is Rhizopus. The assay can be described thus: Antimicrobial activity against Rhizopus sp. after 3 to 4 days by serial plate dilution method. The method, boiled down:
as §1

For a further assay, the system named is Aspergillus flavus. As to the kind of experiment: Antimicrobial activity against Aspergillus flavus after 3 to 4 days by serial plate dilution method. The essentials:
as §1

The subject of assay [3] is Mycolicibacterium smegmatis. As to the kind of experiment: Antimicrobial activity against Mycobacterium smegmatis (MC2) ATCC 19420 after 7 days by resazurin assay. To be noted: (MC2) ATCC 19420, 168 h.
In assay [4] the test system is Mycolicibacterium fortuitum. The assay can be described thus: Antimicrobial activity against Mycobacterium fortuitum ATCC 19542 after 7 days by resazurin assay. The following applies: ATCC 19542, 168 h.

As for `O=C(O)c1cn(C2CC2)c2cc(N3CCNCC3)c(F)cc2c1=O` [CIPROFLOXACIN], the MIC against Klebsiella pneumoniae stood at 16 µg/mL (≈ 48.3 µM); in the assay with Staphylococcus aureus, 8 µg/mL (≈ 24.1 µM).

Consider `COc1cc(NS(=O)(=O)c2ccc(Cl)cc2Cl)ccc1-n1cnc(Cl)c1`, for which the MIC against Candida albicans came to 128 µg/mL (≈ 296 µM); in assay [1], 5 µg/mL (≈ 11.6 µM); in the assay on Escherichia coli, 4 µg/mL (≈ 9.24 µM); with Klebsiella pneumoniae, 64 µg/mL (≈ 148 µM); against Staphylococcus aureus it was 8 µg/mL (≈ 18.5 µM); in the assay with Rhizopus, 128 µg/mL (≈ 296 µM). For the same compound, it took 64 µg/mL (≈ 148 µM) to inhibit growth against Aspergillus flavus (MIC). For the same compound, in assay [2], the “inhibition (INH)” value is reported as less than 90%.

In the case of `COc1cc(NS(=O)(=O)c2cccc(C(C)C#N)c2)ccc1-n1cnc(Cl)c1` (stereo not drawn), the MIC in the assay on Candida albicans stood at 64 µg/mL (≈ 154 µM); in assay [1], 2.5 µg/mL (≈ 6 µM); with Escherichia coli, 128 µg/mL (≈ 307 µM); in [3], 2.5 µg/mL (≈ 6 µM); with Klebsiella pneumoniae, 64 µg/mL (≈ 154 µM); with Staphylococcus aureus, 64 µg/mL (≈ 154 µM). For the same compound, the MIC with Rhizopus stood at 256 µg/mL (≈ 614 µM); in the assay on Aspergillus flavus it was 128 µg/mL (≈ 307 µM). Moreover, the “inhibition (INH)” value in assay [2] is recorded as less than 90%.

For the compound `COc1cc(NC(=O)c2cc(F)cc(C(F)(F)F)c2)ccc1-n1cnc(Cl)c1`, the MIC against Candida albicans turned out to be 64 µg/mL (≈ 155 µM); in assay [1] it was 10 µg/mL (≈ 24.2 µM); against Escherichia coli, 128 µg/mL (≈ 309 µM); in assay [4] it was 10 µg/mL (≈ 24.2 µM); in the assay on Klebsiella pneumoniae it was 64 µg/mL (≈ 155 µM); in the assay on Staphylococcus aureus, 128 µg/mL (≈ 309 µM). Besides, the minimum inhibitory concentration (MIC) in the assay on Rhizopus amounted to 128 µg/mL (≈ 309 µM); in the assay on Aspergillus flavus, 256 µg/mL (≈ 619 µM). Moreover, the “inhibition (INH)” value in assay [2] was 90%.

Take `COc1cc(F)c(C(=O)Nc2ccc(-n3cnc(Cl)c3)c(OC)c2)c(F)c1`: the MIC against Candida albicans is 256 µg/mL (≈ 650 µM); in assay [1], 5 µg/mL (≈ 12.7 µM); against Escherichia coli, greater than 256 µg/mL; in the assay with Klebsiella pneumoniae, 128 µg/mL (≈ 325 µM); with Staphylococcus aureus it was 256 µg/mL (≈ 650 µM); with Rhizopus it was greater than 256 µg/mL. The compound further displayed an MIC with Aspergillus flavus of 256 µg/mL (≈ 650 µM). Also, the “inhibition (INH)” value in [2] is listed as less than 90%.

With `COc1ccc(C(=O)Nc2ccc(-n3cnc(Cl)c3)c(OC)c2)cc1OC`, the MIC in the assay with Candida albicans was greater than 256 µg/mL; in the assay with Escherichia coli, 256 µg/mL (≈ 660 µM); in the assay with Klebsiella pneumoniae it was 256 µg/mL (≈ 660 µM); against Staphylococcus aureus, greater than 256 µg/mL; against Rhizopus, 256 µg/mL (≈ 660 µM); with Aspergillus flavus, 128 µg/mL (≈ 330 µM). For the same compound, the “inhibition (INH)” value in assay [2] was 0%.

`COc1cc(F)c(S(=O)(=O)Nc2ccc(-n3cnc(Cl)c3)c(OC)c2)c(C(F)(F)F)c1`: the MIC in the assay on Candida albicans was 128 µg/mL (≈ 267 µM); in [1], 5 µg/mL (≈ 10.4 µM); with Escherichia coli, 128 µg/mL (≈ 267 µM); in assay [3], 10 µg/mL (≈ 20.8 µM); with Klebsiella pneumoniae, 32 µg/mL (≈ 66.7 µM); against Staphylococcus aureus, 64 µg/mL (≈ 133 µM). The MIC worked out at 256 µg/mL (≈ 534 µM) in the assay on Rhizopus and 128 µg/mL (≈ 267 µM) against Aspergillus flavus. The “inhibition (INH)” value in [2] was less than 90%.

On to `COc1cc(NS(=O)(=O)c2cccc([N+](=O)[O-])c2Cl)ccc1-n1cnc(Cl)c1`, for which the MIC was determined as 64 µg/mL (≈ 144 µM) in the assay on Candida albicans; 2.5 µg/mL (≈ 5.64 µM) in [1]; 128 µg/mL (≈ 289 µM) against Escherichia coli; 2.5 µg/mL (≈ 5.64 µM) in assay [3]; 32 µg/mL (≈ 72.2 µM) against Klebsiella pneumoniae; 8 µg/mL (≈ 18 µM) in the assay with Staphylococcus aureus. In addition, the MIC with Rhizopus is 256 µg/mL (≈ 578 µM); against Aspergillus flavus it was 128 µg/mL (≈ 289 µM). Moreover, the “inhibition (INH)” value in assay [2] was less than 90%.

As for `COc1cc(NS(=O)(=O)C2(c3ccc(Cl)cc3)CC2)ccc1-n1cnc(Cl)c1`, the MIC against Candida albicans was 128 µg/mL (≈ 292 µM); in assay [1], 1.25 µg/mL (≈ 2.85 µM); against Escherichia coli it was 64 µg/mL (≈ 146 µM); in assay [4], 10 µg/mL (≈ 22.8 µM); in the assay on Klebsiella pneumoniae, 128 µg/mL (≈ 292 µM); against Staphylococcus aureus, 128 µg/mL (≈ 292 µM). The MIC was 128 µg/mL (≈ 292 µM) against Rhizopus and 64 µg/mL (≈ 146 µM) in the assay on Aspergillus flavus. In [2], the “inhibition (INH)” value is listed as 90%.

`NNC(=O)c1ccncc1` [ISONIAZID]: the MIC in [1] came out at 0.7 µg/mL (≈ 5.1 µM); in assay [3] it was 50 µg/mL (≈ 365 µM); in assay [4], 12.5 µg/mL (≈ 91.1 µM). Also, the “inhibition (INH)” value in assay [2] was 95%.

In the case of `COc1cc(NS(=O)(=O)c2ccco2)ccc1-n1cnc(Cl)c1`, the minimal inhibitory concentration (MIC) was 128 µg/mL (≈ 362 µM) in the assay with Candida albicans; 5 µg/mL (≈ 14.1 µM) in assay [1]; 64 µg/mL (≈ 181 µM) against Escherichia coli; 10 µg/mL (≈ 28.3 µM) in assay [3]; greater than 256 µg/mL against Klebsiella pneumoniae; 128 µg/mL (≈ 362 µM) against Staphylococcus aureus. Moreover, the MIC came out at 256 µg/mL (≈ 724 µM) against Rhizopus and 64 µg/mL (≈ 181 µM) against Aspergillus flavus. Besides, in assay [2], the “inhibition (INH)” value is less than 90%.

A word on the MIC: it is the least concentration at which growth counts as inhibited. Read a high MIC as weaker potency.
